Compound activity as filed in PubChem BioAssay.
This is a sample that favours compounds with a hit; in the whole collection about 2.9% have one here.
TRPC4 block – blocks the mouse TRPC4 cation channel | B-score at 10 µM | Q9QUQ5 | HEK293 TRPC4beta/mu-opioid, DAMGO-evoked Fluo4 calcium flux; hits give low values | 0.39% of 300,000 active;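 active = B-score over 3 SD under the library average, no early fluorescence shift, positive overall ratio signal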
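Assay system: HEK293 cells with stable TRPC4beta plus mu-opioid receptor expression. Dosing: single dose. Measured by: Fluo4 Ca2+ flux fluorescence. Also added: DAMGO in two steps, submaximal then maximal. Read-out: B score from integrated Fluo4 fluorescence ratio.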
TRPC6 activator – mouse TRPC6 channel activation; Q61143; HEK293-TRPC6 membrane potential dye fluorescence; hits give high values; B-score at 10 µM; 0.13% of 310,000 active; AID 2550;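 active = B-score of the integrated fluorescence ratio above library mean plus 3 SD, and starting fluorescence ratio within library mean plus 5 SD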;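 also: higher score means more depolarization so channel activation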
Target sequence (Q61143 whole entry, looked up): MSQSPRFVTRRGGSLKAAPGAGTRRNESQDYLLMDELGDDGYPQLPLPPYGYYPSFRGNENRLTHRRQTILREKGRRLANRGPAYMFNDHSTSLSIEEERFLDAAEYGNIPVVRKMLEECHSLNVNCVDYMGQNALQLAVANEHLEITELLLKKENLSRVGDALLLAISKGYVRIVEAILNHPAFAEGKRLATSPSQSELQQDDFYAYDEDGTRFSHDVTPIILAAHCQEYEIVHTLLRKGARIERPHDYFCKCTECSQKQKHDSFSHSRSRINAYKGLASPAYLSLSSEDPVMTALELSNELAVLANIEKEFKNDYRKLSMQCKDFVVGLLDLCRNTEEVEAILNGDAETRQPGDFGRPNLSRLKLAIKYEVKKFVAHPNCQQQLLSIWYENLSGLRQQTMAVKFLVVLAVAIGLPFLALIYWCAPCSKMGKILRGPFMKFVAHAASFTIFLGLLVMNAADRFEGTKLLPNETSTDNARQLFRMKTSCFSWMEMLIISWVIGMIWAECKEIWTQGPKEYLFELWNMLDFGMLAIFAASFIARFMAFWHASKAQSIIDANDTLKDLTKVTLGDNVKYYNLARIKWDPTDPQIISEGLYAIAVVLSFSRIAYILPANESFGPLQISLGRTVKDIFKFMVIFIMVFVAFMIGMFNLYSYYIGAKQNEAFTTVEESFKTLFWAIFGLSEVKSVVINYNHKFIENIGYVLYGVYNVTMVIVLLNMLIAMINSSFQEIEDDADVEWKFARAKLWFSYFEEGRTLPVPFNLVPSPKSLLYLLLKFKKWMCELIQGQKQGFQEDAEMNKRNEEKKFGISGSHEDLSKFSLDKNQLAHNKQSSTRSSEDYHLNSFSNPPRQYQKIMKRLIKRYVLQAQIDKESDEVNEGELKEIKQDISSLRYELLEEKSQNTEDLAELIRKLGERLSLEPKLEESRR
Kir21 inh – Kir2.1 (mouse) channel inhibition | 0.85% of 310,000 active | P35561 | B-score at 10 µM | HEK293-Kir2.1, FluxOR thallium flux fluorescence; hits give low values | AID 1672;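 active = fluorescence ratio B-score at or below minus 3 SD of library scores, with starting-brightness B-score within 2 SD, cut at about -4.2 in these data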;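 also: channel flux triggered by added potassium and thallium sulfate stimulus; B-score of peak minus minimum fluorescence over baseline after thallium stimulus; more negative B-score means stronger Kir2.1 block with less thallium influx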
TRPC4 PAM – allosterically enhances the mouse TRPC4 cation channel. B-score at 10 µM. HEK293 TRPC4beta/mu-opioid, DAMGO EC20, Fluo-4 Ca2+ flux; hits give high values. AID 2227. 0.42% of 310,000 active;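 active = B-score of calcium response area above 5 SD of library B-scores, with initial fluorescence ratio within 5 SD of library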;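 also: B-score of integrated fluorescence ratio over time as area under calcium response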
TRPC6 inhibitor – mouse TRPC6 channel inhibition. Q61143. HEK293-TRPC6, membrane potential dye, ACh-evoked depolarization; hits give low values. B-score at 10 µM. 1.1% of 310,000 active. AID 2553;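 active = B-score under library mean minus 3 SD, initial fluorescence not abnormally high, positive integrated signal ratio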;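 also: B-score derived from integrated fluorescence ratio over the kinetic read; more negative B-score means stronger inhibition of depolarization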
TRPC4 agonist – opens the mouse TRPC4 cation channel; B-score at 10 µM; HEK293 TRPC4beta/mu-opioid, Fluo4 calcium fluorescence; hits give high values; Q9QUQ5; AID 2237; 0.49% of 310,000 active;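 active = B-score above 5 SD of library B-scores, and initial fluorescence ratio not above library mean plus 5 SD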;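 also: positive B-score marks a calcium rise read as TRPC4 activation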
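System – HEK293 cells stably co-expressing mouse TRPC4beta and mu-opioid receptor · Signal – Fluo4 calcium-sensitive dye fluorescence, kinetic, 1 Hz baseline · Benchmarks – buffer (low) and maximal DAMGO (high) · Read-out – B score of integrated fluorescence ratio per well · Incubation – dye loading 45 min room temperature, 110 s kinetic read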
TRPC4 sel inh 2 – mouse TRPC4 off-target activity of TRPC6 inhibitors, second screen; AID 2776; shares compounds with TRPC6 inhibitor; inhibition, % at 10 µM; 42% of 920 active; HEK293 TRPC4/MOR, membrane potential dye fluorescence; channel activated by saturating DAMGO dose;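 active = compounds whose fluorescence signal differed from control wells by over 3 SD, either direction, in both duplicate plates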
TRPC4 spec – tests whether TRPC6 inhibitors also affect mouse TRPC4; shares compounds with TRPC6 inhibitor; HEK293 TRPC4/mu-opioid, membrane potential fluorescence; activity change, negative = inhibition, % at 10 µM; 61% of 920 active; AID 2777;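 active = rise or fall in signal beyond 3 SD of buffer-only wells in both replicate plates, either sign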;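 also: integrated kinetic ratio of fluorescence range over baseline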
HEK293 MPD ctr 2-1 – second check of TRPC6 inhibitor effects in parental HEK293 cells; shares compounds with TRPC6 inhibitor; parental HEK293 membrane potential dye fluorescence; maximal acetylcholine challenge after compound addition; signal change vs control, % at 10 µM; 31% of 920 active; AID 2779;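 active = membrane potential signal moving either way by over 3 SD of the maximum-effect control, in both duplicate plates, meaning non-specific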
HEK293 MPD ctr-1 – checks TRPC6 inhibitor effects in parental HEK293 cells; shares compounds with TRPC6 inhibitor; 60% of 920 active; membrane potential signal change, % at 10 µM; parental HEK293 membrane potential dye fluorescence; AID 2780;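 active = membrane potential signal shifting up or down by more than 3 SD of buffer-only wells, on both duplicate plates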
HEK293 MPD ctr-2 – counter-screen for TRPC6 modulators: effect in parental HEK293 cells. 51% of 2,400 active. membrane potential signal change, % at 10 µM. AID 488924. shares compounds with TRPC6 inhibitor. membrane potential dye fluorescence;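 active = membrane potential signal moves up or down beyond 5 SD from buffer-only wells, on both duplicate plates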
HEK293 MPD ctr 2-2 – parental HEK293 nonspecific activity of TRPC6 modulators, second screen. shares compounds with TRPC6 inhibitor. membrane potential dye fluorescence; after compound, maximal acetylcholine stimulation. inhibition, % at 10 µM. 14% of 2,400 active. AID 488926;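 active = membrane potential signal drops by more than 5 SD from the mean control signal, in both duplicate plates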;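 also: plate controls were acetylcholine ECmax control wells for no effect and buffer only wells for full effect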
TRPC4 ctr mod – selectivity of TRPC6 modulators against mouse TRPC4; HEK293 TRPC4/mu-opioid, membrane potential fluorescence; shares compounds with TRPC6 inhibitor; 69% of 2,400 active; percent change from control (negative = decrease, positive = increase), % at 10 µM;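 active = membrane potential signal moved up or down beyond 5 SD of buffer control wells, in both duplicate plates, actives on both sides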;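 also: plate controls were assay buffer wells for no effect and DAMGO maximal-effect wells for full effect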
TRPC4/MOR inh 2 – second check of whether TRPC6 modulators also affect mouse TRPC4 | shares compounds with TRPC6 inhibitor | HEK293 TRPC4/mu-opioid, membrane potential dye fluorescence; stimulated with maximal-effect DAMGO | inhibition, % at 10 µM | 55% of 2,400 active | AID 488928;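 active = drop in membrane potential signal beyond 5 SD of the control wells in both duplicate plates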;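 also: TRPC4 counter screen for TRPC6 hits run under conditions tuned for TRPC6 not TRPC4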
TRPC6 block conf – mouse TRPC6 inhibitor confirmation. shares compounds with TRPC6 inhibitor. HEK293-TRPC6, membrane potential dye, ACh-evoked depolarization. inhibition, % at 10 µM. 43% of 3,300 active;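 active = fluorescence ratio falls more than 5 SD below the full-stimulation control mean, in both duplicate runs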;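 also: integrated fluorescence ratio of peak minus minimum over baseline after agonist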
TRPC6 act conf – confirmation of mouse TRPC6 activators. activation, % at 10 µM. HEK293-TRPC6 membrane potential dye fluorescence, FDSS. shares compounds with TRPC6 inhibitor. AID 488961. 11% of 2,800 active;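 active = ratio signal rise beyond 5 SD above unstimulated control wells' mean, seen in both duplicate runs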;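 also: plate controls were buffer EC0 wells for no effect and acetylcholine ECmax response for full effect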
An asterisk follows results filed as active; i = inactive; nt = no result shown.

SMILES	TRPC4 block	TRPC6 activator	Kir21 inh	TRPC4 PAM	TRPC6 inhibitor	TRPC4 agonist	HEK293 MPD ctr-2	HEK293 MPD ctr 2-2	TRPC4 ctr mod	TRPC4/MOR inh 2	TRPC6 block conf	TRPC6 act conf	others
COC(=O)CN1C(=S)N(c2ccc(Cl)cc2)C(=O)C1CC(=O)Nc1ccc(F)cc1 (centres undefined)	i	i	-0.74	i	i	i	nt	nt	nt	nt	nt	nt
CCOCCCNc1ncnc2c1[nH]c1ccccc12	i	i	-0.76	i	i	i	nt	nt	nt	nt	nt	nt
CCCCN(CCCC)CCNC(=O)c1cn(CC)c2ccc(S(=O)(=O)N3CCCC3)cc2c1=O	i	i	0.03	i	-5*	i	i	i	i	50%*	i	i
O=C(Cn1c(N2CCN(c3ccccc3)CC2)nc2ccccc21)c1ccccc1	i	i	-0.05	i	i	i	nt	nt	nt	nt	nt	nt
O=C(Cc1ccc(F)cc1)N1CCC(CC2CC(c3cccc(Br)c3)=NO2)(C(=O)NCC2CCCCC2)CC1 (centres undefined)	i	i	2.3	i	i	i	nt	nt	nt	nt	nt	nt
COc1ccc(-c2cc(=Nc3ccc(C)cc3)c3ccccc3o2)cc1	i	i	-6.1*	i	-8.8*	i	nt	nt	nt	nt	i	i	TRPC4 sel inh 2=i;TRPC4 spec=-12%*;HEK293 MPD ctr 2-1=i;HEK293 MPD ctr-1=i
CC(=O)c1cccc(Nc2cc(C)nc3ccc(C)cc23)c1	i	i	0.09	i	-6.6*	i	nt	nt	nt	nt	i	i	TRPC4 sel inh 2=66%*;TRPC4 spec=-22%*;HEK293 MPD ctr 2-1=14%*;HEK293 MPD ctr-1=-260%*
COc1cc(OC)c(OC)cc1/C=C1\CC(C)C/C(=C\c2cc(OC)c(OC)cc2OC)C1=O (centres undefined)	i	i	-0.8	i	i	i	nt	nt	nt	nt	nt	nt
CCOC(=O)N1CCc2c(sc(NC(=O)C3COc4ccccc4O3)c2C(N)=O)C1 (centres undefined)	i	i	0.03	i	i	i	nt	nt	nt	nt	nt	nt
COc1ccc2[nH]c3c(NCCN4CCCCC4)ncnc3c2c1	i	i	-0.96	i	i	i	nt	nt	nt	nt	nt	nt
CC(C)(C)c1ccc(Cn2c(=N)n(CC(O)c3ccco3)c3ccccc32)cc1 (centres undefined)	i	i	-6.2*	i	-7.3*	i	nt	nt	nt	nt	67%*	i	TRPC4 sel inh 2=37%*;TRPC4 spec=11%*;HEK293 MPD ctr 2-1=i;HEK293 MPD ctr-1=8.7%*
CN=C1c2cc3cc(OC)ccc3n2CCN1C	i	i	0.57	i	i	i	nt	nt	nt	nt	nt	nt
COc1ccc(-n2cnnc2SCC(=O)Nc2cc(S(=O)(=O)N3CCCCC3)ccc2C)cc1	i	i	0.11	i	-6.1*	i	i	i	i	i	i	i
N=c1c(C(=O)NCc2ccc3c(c2)OCO3)cc2c(=O)n3ccccc3nc2n1Cc1cccnc1	i	i	0.6	i	i	i	nt	nt	nt	nt	nt	nt
Cc1ccc(-c2n[nH]c(=S)n2Cc2ccccc2)cc1	i	i	0.98	i	-5*	i	i	i	i	i	i	i
C=CCn1c(/N=C/c2ccc(N(C)C)cc2)nc2ccccc21	i	22*	-0.04	10*	-6.6*	86*	890%*	i	68%*	76%*	82%*	262%*
COc1cccc(OCC(O)CN2CCN(CCN3C(=O)c4cccc5cccc(c45)C3=O)CC2)c1 (centres undefined)	i	i	-1.2	i	-5.8*	i	i	i	i	71%*	54%*	i
COc1ccc(-c2cn(-c3ccc(SC(F)F)cc3)c3[n+]2CCC3)cc1OC	i	i	1.3	i	-6.3*	i	-137%*	128%*	-20%*	38%*	64%*	i
c1ccc(Oc2cccc(OCCCCN3CCCC3)c2)cc1	i	i	-3	i	-8.6*	i	nt	nt	nt	nt	i	nt	TRPC4 sel inh 2=i;TRPC4 spec=5.8%*;HEK293 MPD ctr 2-1=262%*;HEK293 MPD ctr-1=5.1%*
CC(C)Cc1ccc([C@H](C)C(=O)O)cc1	i	i	0.29	i	i	i	nt	nt	nt	nt	nt	nt
N#C/C(=C\c1ccco1)C(=O)NCC1CCCO1 (centres undefined)	i	i	-0.52	i	i	i	nt	nt	nt	nt	nt	nt
CC(C)CCNC(=O)C(c1ccco1)N(Cc1cccs1)C(=O)Cn1nnc2ccccc21 (centres undefined)	i	15*	-2.1	i	i	i	281%*	i	72%*	i	i	98%*
COc1ccccc1N1CCN(C(=O)c2cc(-c3ccccc3O)on2)CC1	i	i	0.17	i	-5.9*	i	i	i	i	i	i	i
Cc1ccc2nc(C)cc(Nc3ccc([N+](=O)[O-])cc3)c2c1	i	i	1.1	i	i	i	nt	nt	nt	nt	nt	nt
CSc1ccccc1OC1CCN(Cc2ccccc2)CC1	i	12*	-13*	i	i	i	196%*	i	40%*	63%*	i	77%*
